Reference: ChEMBL document CHEMBL4808182, “Discovery of the Soluble Guanylate Cyclase Activator Runcaciguat (BAY 1101042)” (J Med Chem, 2021)

Tests used:
[1] = target: T1, Guanylate cyclase soluble subunit alpha-1 (Rattus norvegicus) (UniProt P19686); assay: Activation of recombinant rat sGC alpha1 subunit expressed in CHO cells assessed as induction of [32P-cGMP] formation using alpha-[32P-GTP] as substrate measured after 6 mins by luminescence assay; format: cell-based; conditions: filed as activator
T1 sequence (whole entry): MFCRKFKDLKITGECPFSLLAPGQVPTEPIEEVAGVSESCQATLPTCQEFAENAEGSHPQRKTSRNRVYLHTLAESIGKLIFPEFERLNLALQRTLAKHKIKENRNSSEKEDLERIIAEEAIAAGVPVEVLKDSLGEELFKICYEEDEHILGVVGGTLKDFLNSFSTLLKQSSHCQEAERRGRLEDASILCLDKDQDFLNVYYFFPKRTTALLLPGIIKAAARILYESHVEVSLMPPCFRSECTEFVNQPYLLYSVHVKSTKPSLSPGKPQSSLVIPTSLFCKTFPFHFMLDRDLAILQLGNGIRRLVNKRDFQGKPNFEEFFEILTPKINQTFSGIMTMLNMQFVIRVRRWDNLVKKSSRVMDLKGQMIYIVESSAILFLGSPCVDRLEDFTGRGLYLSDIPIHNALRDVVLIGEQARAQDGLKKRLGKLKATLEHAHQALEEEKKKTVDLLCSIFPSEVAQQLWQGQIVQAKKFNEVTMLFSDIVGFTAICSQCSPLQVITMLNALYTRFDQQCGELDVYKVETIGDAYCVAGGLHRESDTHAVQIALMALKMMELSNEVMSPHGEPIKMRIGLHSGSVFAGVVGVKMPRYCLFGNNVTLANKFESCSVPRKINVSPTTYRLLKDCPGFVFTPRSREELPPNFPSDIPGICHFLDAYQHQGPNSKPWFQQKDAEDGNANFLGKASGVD

[2] = target: T1, Guanylate cyclase soluble subunit alpha-1 (Rattus norvegicus); assay: Activation of recombinant rat sGC alpha1 subunit expressed in CHO cells assessed as induction of [32P-cGMP] formation by measuring efficacy using alpha-[32P-GTP] as substrate measured after 6 mins by luminescence assay relative to control; format: cell-based; conditions: filed as activator
[3] = Clearance in Wistar rat at 0.3 mg/kg, iv measured up to 24 hrs by LC-MS analysis; format: ADME, organism-based; conditions: in vivo
Summary of the method: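 Rats dosed iv at 0.3 mg/kg; blood clearance determined.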

[4] = Plasma clearance in iv dosed Beagle dog measured up to 24 hrs by LC-MS analysis; format: ADME, organism-based, Canis lupus familiaris
[5] = Plasma clearance in iv dosed cynomolgus monkey measured up to 24 hrs by LC-MS analysis; format: ADME, organism-based, Macaca fascicularis
[6] = Activation of recombinant rat sGC expressed in CHO cells by luminescence assay; format: cell-based; conditions: CHO
Summary of the method: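 Stable CHO reporter cell line overexpressing rat sGC; cGMP formation read as luminescence. EC50 from concentration–response. MEC taken as lowest concentration giving at least threefold increase in basal luminescence.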

[7] = Volume of distribution at steady state in iv dosed Wistar rat measured up to 24 hrs by LC-MS analysis; format: ADME, organism-based; conditions: in vivo, read-out: Vdss
Summary of the method: (§1)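 Three animals per species and strain received an intravenous dose. Steady-state volume of distribution (L/kg) was derived from the blood concentration–time profile, alongside blood clearance and terminal half-life.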

[8] = Half life in iv dosed Wistar rat measured up to 24 hrs by LC-MS analysis; format: ADME, organism-based; conditions: in vivo
[9] = Oral bioavailability in Wistar rat measured up to 24 hrs by LC-MS analysis; format: ADME, organism-based; conditions: in vivo
[10] = Volume of distribution at steady state in iv dosed Beagle dog measured up to 24 hrs by LC-MS analysis; format: ADME, organism-based, Canis lupus familiaris; conditions: in vivo, read-out: Vdss; summary of the method: as §1
[11] = Half life in iv dosed Beagle dog measured up to 24 hrs by LC-MS analysis; format: ADME, organism-based, Canis lupus familiaris; conditions: in vivo
[12] = Oral bioavailability in Beagle dog measured up to 24 hrs by LC-MS analysis; format: ADME, organism-based, Canis lupus familiaris; conditions: in vivo
[13] = Volume of distribution at steady state in iv dosed cynomolgus monkey measured up to 24 hrs by LC-MS analysis; format: ADME, organism-based, Macaca fascicularis; conditions: in vivo, read-out: Vdss; summary of the method: as §1
[14] = Half life in iv dosed cynomolgus monkey measured up to 24 hrs by LC-MS analysis; format: ADME, organism-based, Macaca fascicularis; conditions: in vivo
[15] = Oral bioavailability in cynomolgus monkey measured up to 24 hrs by LC-MS analysis; format: ADME, organism-based, Macaca fascicularis; conditions: in vivo
Cytochrome P450 1A2 = target: T2, Cytochrome P450 1A2 (Homo sapiens, UniProt P05177); assay: Induction of CYP1A2 in human hepatocytes at > 123 ng/ml using phenacetin as substrate incubated for 60 mins by LC-MS/MS analysis; format: ADME, cell-based, Hepatocyte; conditions: 1 h
T2 sequence (P05177 whole entry): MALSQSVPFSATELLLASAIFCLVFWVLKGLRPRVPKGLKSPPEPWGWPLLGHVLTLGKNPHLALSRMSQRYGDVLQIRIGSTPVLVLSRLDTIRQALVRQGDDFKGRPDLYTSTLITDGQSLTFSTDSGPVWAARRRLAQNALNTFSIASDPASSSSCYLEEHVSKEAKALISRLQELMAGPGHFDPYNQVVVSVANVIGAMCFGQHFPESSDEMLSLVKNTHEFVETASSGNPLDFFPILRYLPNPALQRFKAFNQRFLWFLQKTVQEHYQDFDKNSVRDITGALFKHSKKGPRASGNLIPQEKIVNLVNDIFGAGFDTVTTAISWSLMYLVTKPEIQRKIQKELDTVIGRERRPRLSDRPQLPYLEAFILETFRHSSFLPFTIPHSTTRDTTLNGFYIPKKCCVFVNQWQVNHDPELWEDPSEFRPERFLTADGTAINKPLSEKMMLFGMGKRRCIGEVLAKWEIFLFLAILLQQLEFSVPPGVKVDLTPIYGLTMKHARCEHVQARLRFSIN

[16] = Induction of CYP3A4 in human hepatocytes using phenacetin as substrate incubated for 60 mins by LC-MS/MS analysis; conditions: 1 h

MEC [1]: 10 nM
Efficacy [2]: 63%
clearance [3]: 2.83 mL/min/kg
clearance [4]: 6.33 mL/min/kg
clearance [5]: 0.833 mL/min/kg
EC50 [6]: 43 nM
Vd [7]: 2 L/kg
half-life [8]: 13 h
bioavailability [9]: 100%
Vd [10]: 2.1 L/kg
half-life [11]: 9.3 h
bioavailability [12]: 78%
Vd [13]: 0.55 L/kg
half-life [14]: 8.3 h
bioavailability [15]: 100%
Activity (Cytochrome P450 1A2): Not Active
Activity [16]: 266 nM
Structure (SMILES): C[C@H]([C@H](C(=O)Nc1cc(C[C@H](C)C(=O)O)ccc1Cl)c1ccc(Cl)cc1)C(F)(F)F
